Compound activity: PubChem BioAssay, several laboratories
The list is not random: actives were taken first. Their share in the collection is about 3%.
NR3A LBD binder: modulates the human NR3A ligand-binding domain. Tm shift relative to glycine control, % at 25 µM. NR3A LBD differential scanning fluorimetry, Tm shift; 0% = protein alone, 100% = glycine-bound protein. AID 1259313. actives 2.5% (n = 340,000);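 active = melting temperature shift of at least 10% of the positive control shift, at one fixed dose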
NPR2 activator: GC-B (human) receptor activation. P20594. HEK293-GC-B cells, CNP EC30, cGMP TR-FRET; 0% at EC30 CNP, 100% saturating CNP. activation, % at 10 µM. actives 0.11% (n = 370,000);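 active = activation at 10 µM reaching about 35% in either raw or pattern-adjusted values, limit read from the data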
aDG glyco up: alpha-DG glycosylation activation | AID 624168 | activation, % at 10 µM | Pro5-aDG cells, alpha-DG glycosylation AlphaScreen (IIH6); 0% Pro5, 100% B10-LARGE cell signal | actives 0.22% (n = 360,000);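 active = activation of at least 8% versus controls, or a plate z-score of at least 8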;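 note: Pro5 are CHO cells carrying HIG-tagged alpha-DG that lacks glycosylation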
Lipid droplet: hepatic lipid droplet formation modulation. inhibition, % at 6.5 µM. AID 1656. actives 0.4% (n = 240,000). AML12 mouse hepatocytes, oleate lipid droplets, BODIPY imaging;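 active = lipid droplet intensity inhibited by at least 50%, with more than 500 cells counted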
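Material – AML12 mouse liver cells · Also added – oleate loading, 100 µM · Compound dosing – 6.5 µM single-point dosing · Times – overnight treatment with compound plus oleate · Measured by – fluorescence imaging, 20x objective, two fields per well · Read-out – percent inhibition of filter-corrected integrated lipid droplet intensity per well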
JMJD2C inh: human JMJD2C demethylase inhibition | Q9H3R0 | GST-JMJD2C(1-420) H3K9me3 demethylation, DELFIA europium | inhibition, % at 2.35 µM | actives 0.069% (n = 330,000) | AID 2099;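 active = more than half of a compound's replicate wells show inhibition beyond 50%, single wells judged on their own value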;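 note: signal counts dimethyl H3K9 product captured on neutravidin plate; 0% = median of DMSO wells and 100% = 0.3 times that DMSO median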
Target sequence (Q9H3R0 1-420 limits assumed): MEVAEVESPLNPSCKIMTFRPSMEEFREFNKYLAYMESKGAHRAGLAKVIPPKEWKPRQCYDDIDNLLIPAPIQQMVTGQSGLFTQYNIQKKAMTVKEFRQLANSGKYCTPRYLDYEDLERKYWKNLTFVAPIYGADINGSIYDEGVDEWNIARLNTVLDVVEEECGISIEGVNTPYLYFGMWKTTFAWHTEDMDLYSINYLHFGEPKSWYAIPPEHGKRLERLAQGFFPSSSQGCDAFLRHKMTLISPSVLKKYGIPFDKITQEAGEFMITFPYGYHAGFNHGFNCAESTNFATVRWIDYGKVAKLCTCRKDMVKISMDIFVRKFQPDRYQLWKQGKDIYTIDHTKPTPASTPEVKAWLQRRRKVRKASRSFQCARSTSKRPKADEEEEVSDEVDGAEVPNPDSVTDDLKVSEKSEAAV
GC-A act: GC-A (human) enzyme activation; actives 0.14% (n = 370,000); AID 1671463; activation, % at 10 µM; HEK293 GC-A cells, cGMP TR-FRET, EC30 ANP; 0% at EC30 ANP, 100% saturating ANP; in the data active = activation above about 40%
Starred values were filed as active, the others as inactive; i = inactive; nt = no result shown.

SMILES | NR3A LBD binder | NPR2 activator | aDG glyco up | Lipid droplet | JMJD2C inh | GC-A act
Cc1ccc(S(=O)(=O)C2(C(=O)NC3CCCCC3)CC2)cc1 | 26* | 2 | 0 | -2 | -2 | 3
O=C(Cn1c(-c2cncs2)nc2ccccc21)N1CCCCC1 | nt | -2 | nt | nt | nt | 7
O=c1cc(-c2ccc(O)c(O)c2)oc2cc(O)cc(O)c12 | 10 | -6 | 0 | 3 | -4 | -1
CC1(C)COC(c2ccc3c(c2)OCO3)OC1 | 11* | -3 | 0 | nt | nt | 2
COc1ccc(-c2noc(C3CCCN(C(=O)Nc4ccc(C)c(F)c4)C3)n2)cc1 (stereo not drawn) | nt | -4 | nt | nt | nt | -1
COc1cccc(Nc2nnc(SCC(=O)Nc3sccc3C(N)=O)s2)c1 | 3 | -7 | 0 | -14 | -3 | -13
O=C(c1ccoc1)N1CCN(c2cc(-c3ccco3)nc3cc(-c4ccco4)nn23)CC1 | nt | -12 | nt | nt | nt | -3
O=[N+]([O-])c1ccc2c(c1)/C(=N\O)c1ccccc1-2 | -3 | 2 | 0 | 3 | -33 | 5
COc1ccc(N2CCN(C(=O)CNC(=O)Cc3ccccc3)CC2)cc1 | -1 | -1 | 1 | -12 | 5 | 3
Cc1nc(SCC(=O)N(C)c2ccccc2)[nH]c(=O)c1C | nt | -2 | nt | nt | nt | -1
CC(C)S(=O)(=O)N[C@@H]1c2cc3c(cc2[C@H](c2ccccc2)[C@H]1C)OCO3 | nt | -12 | nt | nt | nt | -12
Cn1cccc1-c1cc(C(=O)N/N=C/c2ccccc2Cl)[nH]n1 | -15 | 0 | 0 | -3 | 7 | 0
CC(=O)Nc1ccc(NC(=O)c2ccc(NS(=O)(=O)c3cccc4cccnc34)cc2)cc1 | 19* | 5 | 0 | 41 | 0 | 1
O=C(c1ccccc1)N1CC[C@H]2[C@H](CCCN2Cc2cc(F)cc(F)c2)C1 | nt | 2 | nt | nt | nt | 3
CC(=O)c1sc2nc(-c3ccc(C)cc3)c3c(c2c1N)CCCC3 | 10* | -3 | 0 | -5 | 3 | 7
O=C(Nc1cccc(Cl)c1)ON1CCCCC1 | nt | -7 | 0 | nt | nt | 4
CCC(=O)N1CCc2cc(Br)cc(S(=O)(=O)NCCN3CCCC3)c21 | -2 | -2 | 0 | nt | 2 | 4
O=C1/C(=C/c2ccccc2)Oc2cc(OC(=O)N3CCOCC3)ccc21 | 20* | -5 | 1 | 6 | 4 | 1
Cc1cc(=O)[nH]c(SCC(=O)c2ccc3c(c2)NC(=O)CO3)n1 | -1 | 1 | 0 | -3 | -6 | -1
Cc1ccc(S(=O)(=O)/N=C2\C(=O)c3ccccc3C([O-])=C2n2cc[n+](CCC(C)C)c2)cc1 | -1 | nt | 4 | nt | 1 | nt
COc1cccc(N2CCN(CC(=O)NCc3ccccc3C)CC2)c1 | nt | 12 | nt | nt | nt | -1
CCOC(=O)Nc1cccc(C(=O)O)c1 | 1 | -7 | 0 | 6 | -7 | 0
O=C(COC(=O)C1CCN(c2ccc(C(F)(F)F)cn2)CC1)Nc1ccc(Cl)cc1 | 24* | 2 | 0 | nt | -1 | -1
COc1ccc(/C=N\NS(=O)(=O)c2ccc(C)cc2)cc1COc1ccccc1[N+](=O)[O-] | 12* | -3 | 0 | 11 | 4 | -3
CCOC(=O)c1cc(-c2ccccc2)sc1NC(=O)COC(=O)c1ccc(Cl)c(S(N)(=O)=O)c1 | 11* | nt | 0 | nt | 22 | nt
SMILES | NR3A LBD binder | NPR2 activator | aDG glyco up | Lipid droplet | JMJD2C inh | GC-A act
O=C(Nc1ccc(Cl)c(Cl)c1)Oc1ccc(NC(=O)c2ccco2)cc1 | 27* | -2 | 0 | 28 | 11 | -5
CCc1ccccc1NS(=O)(=O)c1ccc2[nH]cc(C(=O)NC3CCCC3)c(=O)c2c1 | 11* | 5 | 0 | -3 | 23 | 2
O=C(Nc1ccc(OCc2ccccc2)cc1)Nc1cccnc1 | 15* | -4 | 0 | nt | -14 | 1
O=C(OCC#CCSc1nnc(-c2cccc3ccccc23)o1)c1ccncc1 | nt | -9 | nt | nt | nt | -3
O=C(c1cc(COc2ccc(F)cc2Cl)on1)N1CC2C[C@@H]3CC1C[C@H](C2)C3 | 0 | 2 | 0 | 24 | 6 | 1
O=c1[nH]c2ccc(Br)cc2o1 | 11* | -1 | 0 | nt | nt | 4
NC(=O)c1cccc(NC(=O)Nc2ccc(Cl)cc2)c1 | 24* | 0 | 0 | 0 | 3 | 1
NC(=S)Nc1nc2ccccc2[nH]c1=O | nt | 9 | nt | 12 | 1 | 9
COc1ccc(Cl)cc1NC(=O)COC(=O)c1cc(NS(=O)(=O)c2cccs2)ccc1O | 25* | -4 | 0 | -16 | -1 | 2
CCOc1cccc2sc(Nc3nc4ccc(NC(C)=O)cc4s3)nc12 | 26* | -9 | 0 | 3 | -3 | -7
Cc1ccc2nc(-c3ccc(NC(=O)c4ccco4)cc3)[nH]c2c1 | 31* | 1 | 0 | -2 | 6 | 1
Brc1ccc(/C=N/Nc2ccccc2)cc1 | 20* | -3 | 0 | 6 | -2 | 3
Cc1nonc1NC(=O)CSc1nnc(-c2ccoc2C)n1C | 20* | -1 | 0 | nt | -2 | 4
C=C(CN(C)C)C(=O)c1ccc(C)cc1C | 14* | 15 | 0 | nt | nt | 26
CCOC(=O)[C@@]12CCCC3=C1N(CCC3)C(=O)[C@H]2CC(=O)N1CCSCC1 | nt | -3 | nt | nt | nt | 1
CCCc1nc2ccccc2n1C(C(=O)NC(C)(C)C)C1CC1 (stereo not drawn) | nt | -1 | 0 | nt | nt | 3
COc1ccc(NC(=O)c2ccc(NS(=O)(=O)c3cccc4cccnc34)cc2)cc1 | 2 | -20 | 0 | -1 | 4 | -58
O=C(NCc1ccc(F)cc1)c1cc(C2CCCN(C(=O)c3ccc4c(c3)CCO4)C2)on1 (stereo not drawn) | nt | 4 | 0 | nt | nt | 0
CS(=O)(=O)Nc1ccc(C(=O)Nc2cccc([N+](=O)[O-])c2)cc1 | 21* | -10 | 0 | -5 | i | -1
